Measured values published in publication PMC8248431 (The Febs Journal, 2021).

Legend:
Irpex lacteus F17 DyP = settings: cited from earlier work
AncDyPD‐b1 D222A = experiment: Steady-state kinetics of peroxidase activity, AncDyPD-b1 D222A variant; format: biochemical; settings: for n (cooperativity constant): cooperativity model, 25 °C, H2O2 with ABTS as electron donor
Method in brief: (§1)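 Purified untagged (SUMO-cleaved) mutant ancestral DyP, expressed in E. coli. H2O2 varied at 25 °C in 50 mM sodium citrate at the ABTS optimal pH 3.0. ABTS was held at its maximum-activity level below substrate inhibition: 10 µM for D222A, D222E and R390K-D222E, 25 µM for R390K, and 50 µM for R390A. Reactions were started with 50–500 nM enzyme, raised to 2.0 µM if activity was low.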

AncDyPD‐b1 R390K‐D222E = experiment: Steady-state kinetics of peroxidase activity, AncDyPD-b1 R390K-D222E variant; format: biochemical; settings: cooperativity model; 25 °C; H2O2 with ABTS as electron donor
Method in brief: as §1

AncDyPD‐b1 R390K = experiment: Steady-state kinetics of peroxidase activity, AncDyPD-b1 R390K variant; format: biochemical; settings: cooperativity model; 25 °C; H2O2 with ABTS as electron donor
Method in brief: as §1

AncDyPD‐b1 R390A = experiment: Steady-state kinetics of peroxidase activity, AncDyPD-b1 R390A variant; format: biochemical; settings: cooperativity model; 25 °C; H2O2 with ABTS as electron donor
Method in brief: as §1

AncDyPD‐b1 D222E = experiment: Steady-state kinetics of peroxidase activity, AncDyPD-b1 D222E variant; format: biochemical; settings: cooperativity model; 25 °C; H2O2 with ABTS as electron donor
Method in brief: as §1

FtrDyP = experiment: Mn2+ oxidation by FtrDyP; format: biochemical, Funalia (Coriolopsis) trogii; settings: Mn^2+ substrate
AncDyPD‐b1 = experiment: Sulfoxidation; format: biochemical; settings: 17, 25, and 30 °C, 36 h, pH 3.5, 1.0 mM H2O2, 2.5 mM thioanisole

Structure (SMILES)	Km (Irpex lacteus F17 DyP)	k cat (Irpex lacteus F17 DyP)	n (cooperativity constant) (AncDyPD‐b1 R390K‐D222E)	n (cooperativity constant) (AncDyPD‐b1 R390K)	n (cooperativity constant) (AncDyPD‐b1 R390A)	n (cooperativity constant) (AncDyPD‐b1 D222E)	n (cooperativity constant) (AncDyPD‐b1 D222A)	also measured
CCn1c(=NN=c2sc3cc(S(=O)(=O)O)ccc3n2CC)sc2cc(S(=O)(=O)O)ccc21 [ABTS, 2,2'‐azino‐bis(3‐ethylbenzothiazoline‐6‐sulfonic acid)]	62 µM	8356 s⁻¹	–	–	–	–	–	fold decrease of KM versus WT (AncDyPD‐b1 D222A; ABTS oxidation, D222A vs WT): 80 fold; fold lower k cat than WT (AncDyPD‐b1 D222A; ABTS oxidation, D222A vs WT): 150 fold
OO [H2O2, hydrogen peroxide]	–	–	2.2	1.2	1	1.4	1	–
O=S(=O)([O-])[O-].[Mn+2] [Mn^2+, MnSO4]	–	–	–	–	–	–	–	efficiency of FtrDyP relative to AncDyPD‐b1 (FtrDyP): 500 times
Nc1c(N=Nc2ccc(S(=O)(=O)CCOS(=O)(=O)[O-])cc2)c(S(=O)(=O)[O-])cc2cc(S(=O)(=O)[O-])c(N=Nc3ccc(S(=O)(=O)CCOS(=O)(=O)[O-])cc3)c(O)c12.[Na+].[Na+].[Na+].[Na+] [RB5, Reactive Black 5]	–	–	2.3	2.1	1	2.2	2.8	–
Nc1c(S(=O)(=O)[O-])cc(Nc2cccc(S(=O)(=O)CCOS(=O)(=O)[O-])c2)c2c1C(=O)c1ccccc1C2=O.[Na+].[Na+] [RB19, Reactive Blue 19]	133 µM	5345 s⁻¹	–	–	–	–	–	–
CSc1ccccc1 [thioanisole]	–	–	–	–	–	–	–	conversion (peroxygenase activity, sulfoxidation) (AncDyPD‐b1): no conversion
